Measured values gathered from unrelated publications.
Lines come from different studies, so protocols differ.

Compound | assay | system | conditions | solubility
CN1CCN(CC2CCN(c3nccc4[nH]c(-c5cc(F)cc(F)c5)nc34)CC2)CC1 | shake flask | aqueous buffer | pH 6.5 | > 200 µM
Brc1cccc2c(NCc3ccccc3)nc(NCc3ccccc3)nc12 |  | aqueous buffer | pH 7.4 | < 0.01 µg/mL
CC[C@H](C)[C@H](NC(=O)[C@H](CCCNC(=N)N)NC(=O)[C@H](CCC(=O)O)NC(C)=O)C(=O)N[C@H]1CSSC[C@@H](C(=O)N[C@H](C(N)=O)[C@@H](C)O)NC(=O)[C@H](CCCNC(=N)N)NC(=O)[C@H](Cc2c[nH]cn2)NC(=O)[C@H](C)NC(=O)CNC(=O)[C@H](Cc2c[nH]c3ccccc23)NC(=O)[C@H](CC(=O)O)NC(=O)[C@H](CCC(N)=O)NC(=O)[C@H](Cc2c[nH]c3ccccc23)NC(=O)[C@H](C(C)C)NC1=O |  | PBS | pH 7.4 | 4290 µg/mL
COc1ccc2cc(-c3nn(C(C)(C)C)c(N)c3C(N)=O)cnc2c1 |  | PBS | pH 6.5, 25 °C | > 100 µM
CC(C)N1CCN(Cc2cnc(-c3cc(-c4cccc5[nH]ccc45)cc4[nH]ncc34)o2)CC1 |  | aqueous buffer | pH 10 | 1 µg/mL
COCCc1nc2nc(C)cc(Nc3ccc(S(F)(F)(F)(F)F)cc3)n2n1 | nephelometry | aqueous buffer | pH 6.5 | 31 to 62 µM
O=C(Nc1ccc(C(F)(F)F)cc1)N1CCC(Cc2cccc(Oc3ccc(C(F)(F)F)cn3)c2)CC1 |  | water | 48 h, 37 °C | 0.0016 µM
CC(C(=O)O)c1ccc(-c2ccccc2)c(F)c1 (stereo not shown) |  | PBS | pH 7.4 | 4490 µg/mL
O=C(c1ccccn1)N(Cc1cccs1)C1(C(=O)NC2CCCCC2)CCCCC1 |  | aqueous buffer | pH 7.4 | 6.5 µg/mL
CC(C)CC(=O)N1CCC[C@H](COc2cccc3c2C(N)=NS(=O)(=O)[N-]3)C1.[Na+] |  | ethanol |  | 217000 µM
O=C(Nc1cc(F)c(F)c(F)c1)c1ccc(F)c(S(=O)(=O)NCc2cccc(B(O)O)c2)c1 |  | aqueous buffer | pH 7 | 329 µg/mL
COCCc1nc2nc(C)cc(Nc3ccc(C(F)(F)F)cc3)n2n1 | nephelometry | aqueous buffer | pH 6.5 | 71 to 140 µM
Cc1c(F)cccc1Nc1nc(NCc2ccccc2)c2ccccc2n1 |  | aqueous buffer | pH 5 | 8.4 µg/mL
CN1CCN(CC2CCN(c3nccc4[nH]c(-c5cccc(OCCN)c5)nc34)CC2)CC1 | shake flask | aqueous buffer | pH 6.5 | > 200 µM
N=C(N)NCc1ccc(NC(=O)c2ccc(C(=O)Nc3ccc(C4=CCN(C(=N)N)CC4)cc3)cn2)cc1 | shake flask | aqueous buffer | pH 7.4 | 4.5 µg/mL
O=C(Nc1ccc(S(=O)(=O)N2CCC(Cl)CC2)cc1)c1ccc([N+](=O)[O-])o1 |  | aqueous buffer | pH 7.4 | 9.7 µM
Cc1ccc(S(=O)(=O)NCc2ccc(C(=O)NCCN(Cc3ccccc3)C(C)C)cc2)cc1 |  | aqueous buffer | pH 5 | 0.47 µg/mL
CC[C@H](C)[C@H](NC(=O)[C@H](Cc1ccccc1)NC(=O)[C@H](Cc1ccc(O)cc1)NC(=O)[C@@H]1CCCN1C(=O)[C@@H](N)Cc1ccc(O)cc1)C(=O)N1CCC[C@H]1C(=O)N[C@H](CCCCN)C(=O)NCC(=O)N[C@H](CCCCN)C(=O)NCC(=O)N[C@@H](CCC(=O)O)C(=O)N[C@H](C(=O)N[C@@H](CC(N)=O)C(=O)N[C@@H](CC(C)C)[C@@H](O)CC(=O)N[C@H](C(=O)N[C@@H](C)C(=O)N[C@@H](CCC(=O)O)C(=O)N1CCC[C@@H]1C(=O)N[C@@H](CCCCNC(=O)CCC(=O)O[C@H]1CC[C@@]2(C)C(=CC[C@H]3[C@@H]4CC[C@H]([C@H](C)CCCC(C)C)[C@@]4(C)CC[C@@H]32)C1)C(N)=O)C(C)C)C(C)C |  | aqueous buffer | pH 6.5 | > 718 µg/mL
C[C@]12CCCN1CC1=NNC(=O)c3cc(F)cc4[nH]c2c1c34 |  | ethanol |  | 49000 µg/mL
COC(=O)[C@H]1[C@H]2C[C@@H]3c4[nH]c5cc(OC)ccc5c4CCN3C[C@H]2C[C@@H](OC(=O)c2cc(OC)c(OC)c(OC)c2)[C@@H]1OC | shake flask | PBS | 24 h, pH 6.5, 25 °C | < 5 µM
COc1cc(F)c(S(=O)(=O)N2CCN(S(=O)(=O)c3cccc(N)c3)CC2)c(F)c1 |  | aqueous buffer |  | < 0.4 µg/mL
CCOc1ccc2cc(-c3nn(C4CCCCC4)c(N)c3C(N)=O)ccc2n1 |  | PBS | pH 6.5, 25 °C | 88.9 µM
CCCOC(=O)c1ccc(N)cc1 |  | PBS | pH 7.4 | 749 µg/mL
O=C(Nc1c2c(cc3c1CCC3)CCC2)NS(=O)(=O)/C=C/c1nccs1 |  | water | 24 h, 37 °C | 11.2 µg/mL
O=C1NCCc2nc(OCc3cccc(F)c3)ccc21 |  | FaSSIF | 24 h, pH 7.2 | 114 µM
NCCCNc1nc2cc(Br)ccc2n1Cc1ccccc1 | shake flask | aqueous buffer | 20 h, pH 6.5, 25 °C | 100 µM
CSc1nc2nc(C)cc(Nc3ccc(C(F)(F)F)cc3)n2n1 | nephelometry | aqueous buffer | pH 6.5 | 19 to 38 µM
c1ccc(CNc2nc(N3CCOc4ccccc43)nc3ccccc23)cc1 |  | aqueous buffer | pH 7.4 | 0.48 µg/mL

Compound | assay | system | conditions | solubility
CCOc1ccc2cc(-c3nn(CC4CC4)c(N)c3C(N)=O)cnc2c1 |  | PBS | pH 6.5, 25 °C | 26.5 µM
Brc1ccccc1CNc1nc(NCc2ccccc2)c2ccccc2n1 |  | aqueous buffer | pH 7.4 | 0.14 µg/mL
NCC1CCN(c2nccc3[nH]c(-c4cccc(OC(F)(F)F)c4)nc23)CC1 | shake flask | aqueous buffer | pH 6.5 | > 200 µM
Cc1cccc(C(=O)Nc2cccc(NC(=O)c3ccccc3)c2)c1 |  | PBS | pH 7.4 | 0.82 µM
N=C(N)NCc1ccc(NC(=O)C23CC(C(=O)Nc4ccc(C5=CCN(C(=N)N)CC5)cc4)(C2)C3)cc1 | shake flask | aqueous buffer | pH 7.4 | 770 µg/mL
COc1ccc(Nc2nc(NCc3ccccc3)c3ccccc3n2)cc1F |  | aqueous buffer | pH 6.2 | 0.03 µg/mL
Fc1ccc(-c2nc3c(N4CCN5CCC4CC5)nccc3[nH]2)cc1F | shake flask | aqueous buffer | pH 6.5 | > 200 µM
COc1cc(OC)cc(N(CCNC(C)C)c2ccc3ncc(-c4cnn(C)c4)nc3c2)c1 |  | aqueous buffer | pH 6.79 | 6820 µg/mL
O=C(Nc1ccc(F)cc1C(=O)O)c1ccc(-c2ccccc2)cc1 | shake flask | aqueous buffer | 24 h, pH 6.5, 25 °C | 10 µM
CS(=O)(=O)c1ccc2c(c1)nc(C1CCNCC1)n2Cc1ccccc1.Cl | shake flask | aqueous buffer | 20 h, pH 6.5, 25 °C | 200 µM
CCCCCCCCCCCCCC(=O)Nc1ccc(CP(=O)(O)O)cc1 |  | water |  | 1000 µg/mL
OCCOc1cccc2c(NCc3ccccc3)nc(N3CCOc4ccccc43)nc12 |  | aqueous buffer | pH 6.2 | 0.48 µg/mL
COc1ccc2c(c1)c(CC(=O)O)c(C)n2C(=O)c1ccc(Cl)cc1 |  | PBS | 20 h, pH 7.4, 20 °C | 246 µg/mL
CCOc1nc2nc(C)cc(Nc3ccc(C(F)(F)F)cc3)n2n1 | nephelometry | aqueous buffer | pH 6.5 | 19 to 37 µM
Cc1cc(F)cc(Nc2nc(NCc3ccccc3)c3ccccc3n2)c1 |  | aqueous buffer | pH 6.2 | < 0.01 µg/mL
Cl.Clc1ccc2c(c1)nc(NCCNCc1ccccc1)n2Cc1ccccc1 | shake flask | aqueous buffer | 20 h, pH 6.5, 25 °C | 25 µM
CNC(=O)c1ccc(N(Cc2ccc(C3CCCCC3)cn2)C(=O)[C@H]2CCN2S(=O)(=O)c2c(F)c(F)c(F)c(F)c2F)cc1O |  | simulated gastric fluid |  | 115 µg/mL
O=C(NCCN1CCCC1)c1cc(-c2ccc(CN3CCOCC3)cc2)nc2ccc(F)cc12 |  | aqueous buffer | pH 7.4 | 2800 µM
CCOc1ccc2cc(-c3nn(C4CCC4)c(N)c3C(N)=O)cnc2c1 |  | PBS | pH 6.5, 25 °C | 10.9 µM
CCCCCCCCO |  | PBS | 48 h, pH 7.4, 25 °C | 6000 µM
CCCn1nc(C(=O)N2CCCCC2)c2c1CCC(N(C)Cc1ccc(F)cc1)C2 (stereo not shown) |  | PBS | 16 h, pH 7.4 | 2420 µM
O=C(CCCCCCC(=O)Nc1ccccc1)NO | HPLC | water | 48 h, pH 6, 25 °C | 160 µg/mL
CCOC(=O)C1=C(C)NC(C)=C(C(=O)OC)C1c1cccc([N+](=O)[O-])c1 (stereo not shown) |  | FaSSIF | 24 h, pH 7.4, 37 °C | 8 µg/mL
COc1cccc(OC)c1-c1cc(C(=O)N[C@@H](CC(C)C)C(=O)O)nn1-c1ccnc2cc(Cl)ccc12 |  | aqueous buffer | pH 5 | 52.9 µg/mL
COc1c(Cl)cccc1Nc1nc(NCc2ccccc2)c2ccccc2n1 |  | aqueous buffer | pH 6.2 | 0.23 µg/mL
Cc1c(F)cccc1NC(=O)Nc1ccc(Cl)c(S(=O)(=O)[C@H]2CCCNC2)c1O |  | aqueous buffer | 4 h, pH 3 | 161 µg/mL
Cl.c1ccc(Cn2c(N3CCNCC3)nc3cc(-c4ccccc4)ccc32)cc1 | shake flask | aqueous buffer | 20 h, pH 6.5, 25 °C | 25 µM
